Assay outcomes as filed in PubChem BioAssay.
TAAR1 antag: antagonists of human TAAR1; CHO RD-HGA16 TAAR1, Fluo-8 calcium fluorescence, antagonist; actives 1.5% (n = 360,000); inhibition, % at 3 µM; AID 624466;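 active = inhibition above a per-plate cutoff, the mean inhibition of test compounds on that plate plus 3 SD, cut at about 49% in these data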;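 also: 0% = DMSO plus EC80 beta-PEA response and 100% = DMSO alone without agonist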
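Material: RD-HGA16 CHO cells with stable hTAAR1 and Gα16; Dosing: single nominal final test compound concentration of 3 µM; Schedule: seeding 17-24 h prior, 75-min 37 °C, 30-min RT dye loading; Detection: kinetic Fluo-8 calcium fluorescence measurement; Measure: % inhibition from peak post-agonist over basal fluorescence ratio; Benchmarks: vehicle and agonist controls.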
M1 ag: agonists of human M1 muscarinic receptor; P11229; CHO-K1 hM1, Fluo-8 calcium fluorescence, agonist mode; 0% DMSO, 100% acetylcholine EC100; activation, % at 3 µM; actives 0.33% (n = 360,000);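 active = activation above the run's mean compound activation plus 3 SD, cut at about 16% in these data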;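 also: peak over basal fluorescence ratio within a 140 s kinetic read after compound addition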
Target sequence (P11229 whole entry, looked up): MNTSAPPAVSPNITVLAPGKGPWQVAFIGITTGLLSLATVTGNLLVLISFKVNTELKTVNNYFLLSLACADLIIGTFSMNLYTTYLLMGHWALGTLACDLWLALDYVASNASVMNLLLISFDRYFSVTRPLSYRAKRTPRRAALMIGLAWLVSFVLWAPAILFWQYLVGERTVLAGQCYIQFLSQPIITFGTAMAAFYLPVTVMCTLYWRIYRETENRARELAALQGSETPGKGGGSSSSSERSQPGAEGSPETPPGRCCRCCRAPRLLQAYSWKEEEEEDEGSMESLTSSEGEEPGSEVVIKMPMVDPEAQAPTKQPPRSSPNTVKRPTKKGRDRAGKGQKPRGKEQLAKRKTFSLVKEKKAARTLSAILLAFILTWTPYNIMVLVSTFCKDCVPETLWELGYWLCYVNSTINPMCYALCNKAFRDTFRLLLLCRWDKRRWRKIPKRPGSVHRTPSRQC
TAAR1 agonist: agonists of human TAAR1. Q96RJ0. CHO RD-HGA16 TAAR1, Fluo-8 calcium fluorescence; vehicle wells 0%, saturating PEA agonist 100%. activation, % at 3 µM. actives 0.99% (n = 360,000). AID 624467;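 active = activation above the mean activation of all test compounds in the run plus 3 SD, cut at about 38% in these data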
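System: CHO RD-HGA16 cells carrying human TAAR1 plus Gα16; Incubation: 17-24 h seeding, 75 min 37 °C dye, 30 min RT; Measured by: Fluo-8 fluorescence, 5 s baseline then 140 s kinetic read; Control set: DMSO and PEA EC100; Replication: single well for each compound.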
M1 antag: human CHRM1 antagonism; CHO-K1 hM1, Fluo-8 calcium fluorescence, ACh EC80 antagonist; inhibition, % at 3 µM; actives 1.3% (n = 360,000); AID 588852;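 active = percent inhibition above its own plate's cutoff, namely the mean of that plate's compound wells plus 3 SD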;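 also: peak over basal fluorescence ratio during 140 s after agonist addition; 0% = ACh EC80 plus DMSO and 100% = DMSO alone without agonist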
CHRM1 PAM: potentiates human M1 receptor response to acetylcholine; P11229; CHO-K1 hM1, Fluo-8 calcium fluorescence, ACh EC20; 0% = ACh EC20, 100% = maximal ACh; activation, % at 3 µM; actives 0.088% (n = 360,000); AID 588819; in the data active = activation above about 19%, passing the limit was not always enough
TAAR1 nonsel count: counter-screen for TAAR1 antagonists: nonselective antagonists; shares compounds with TAAR1 antag; counterscreen cell line, calcium fluorescence, antagonist mode; inhibition, % at 3 µM; actives 77% (n = 2,400); AID 651780; in the data active = inhibition above about 22%;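 also: CHO-Ga16 host cells stimulated with ATP at an EC80 level; 0% = agonist EC80 plus vehicle and 100% = vehicle without agonist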
TAAR1 antag conf: confirmation of human TAAR1 antagonists | shares compounds with TAAR1 antag | TAAR1-expressing cells, fluorescence antagonist read-out | inhibition, % at 3 µM | actives 40% (n = 2,400) | AID 651785; in the data active = inhibition above about 49%;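 also: CHO-Ga16 host cells challenged with agonist PEA near its EC80; 0% = agonist at EC80 plus vehicle and 100% = vehicle with no agonist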
Ga16 ag counter: counter-screen for TAAR1 antagonists: nonselective Ga16 agonists; shares compounds with TAAR1 antag; Ga16-expressing cells, calcium fluorescence, agonist counterscreen; activation, % at 3 µM; actives 18% (n = 2,400); AID 651953; in the data active = activation above about 12%;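 also: 0% = vehicle wells and 100% = saturating stimulus response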
TAAR1 ag count: TAAR1 agonism, antagonist counter-screen. actives 2% (n = 2,400). activation, % at 3 µM. AID 651955. hTAAR1 cell line, fluorescence activation, agonist mode. shares compounds with TAAR1 antag; in the data active = activation above about 37%;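 also: CHO cells stably expressing TAAR1 with calcium dye readout; 0% = DMSO vehicle and 100% = full agonist response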
* hit, by the source's call; x = not tested or not shown. Only some compounds are listed: those with a hit (about 3.4% of all), similar ones and a draw of the others.

SMILES	TAAR1 antag	M1 ag	TAAR1 agonist	M1 antag	CHRM1 PAM	TAAR1 nonsel count	TAAR1 antag conf	Ga16 ag counter	TAAR1 ag count
O=S1(=O)N[C@@H](Cc2ccccc2)COc2cccc(N3CCC[C@H]3CO)c21	-4	x	3	x	x	x	x	x	x
Cc1ccccc1Cn1cc(NC(=O)c2cc(-c3cccs3)on2)cn1	62*	-3	27	7	-1	33*	62*	22*	14
COc1ccc(OC)c(CN2C(=O)CN(S(C)(=O)=O)CC2(C)C(=O)NCc2ccccc2)c1 (stereo unspecified)	-20	x	7	x	x	x	x	x	x
O=C(CSc1nnc(-c2ccc(Cl)cc2)n1-c1ccc(Cl)cc1)N/N=C/c1ccco1	78*	1	13	5	-1	27*	54*	8	6
COc1ccccc1CN(C(=O)CNC(=O)c1ccco1)C(C(=O)NCC1CCCO1)c1ccccc1 (stereo unspecified)	68*	0	17	19	-7	32*	47	8	10
O=C(c1cc(C(=O)NCCc2ccccc2)c(=O)n(CCc2ccccc2)c1)c1cc(Cl)ccc1O	65*	-1	16	13	-7	38*	61*	6	3
NC(=O)c1nsc(C(=O)N(Cc2ccco2)C(C(=O)NC2CCCC2)c2ccc(O)cc2)c1N (stereo unspecified)	53*	1	9	-3	1	22*	45	7	7
COc1ccc(NC(=O)c2cccc(N3C(=O)NC4CC3(C)Oc3ccccc34)c2)cc1 (stereo unspecified)	16	-3	9	-10	8	x	x	x	x
COC(=O)C(C(=O)OC)c1ccccc1CNS(=O)(=O)c1ccc(C)cc1	-18	x	1	x	x	x	x	x	x
Cc1cccc(C(=O)NNC(=O)c2ccc(Br)cc2)c1	3	-2	1	2	0	x	x	x	x
COC(=O)c1ccc(COc2cccn3c(N(C)C(=O)CCC4CCCC4)c(C)nc23)cc1	68*	-4	4	26	-25	34*	55*	7	12
Cc1[nH]c2ccccc2c1C(C[N+](=O)[O-])c1ccco1 (stereo unspecified)	-4	-4	-2	-7	8	x	x	x	x
O=C1CCCCC1C(Nc1ccc(Cl)cc1)c1ccccc1 (stereo unspecified)	68*	-1	11	14	-11	13	45	7	10
CN(C)CCCCCNCCCNC(=O)/C=N\O	-4	-4	6	-25	10	x	x	x	x
Cc1nn(-c2ccc(F)cc2)c2nc(N)c(C#N)c(-c3cccs3)c12	34	-4	0	14	-1	x	x	x	x
COc1cccc(CNC(=O)[C@H]2CCCN2)c1	-4	x	1	x	x	x	x	x	x
Cc1ccccc1C(=O)N1CCN(c2ccc(NC(=O)c3ccc4c(c3)OCO4)cc2)CC1	53*	-1	12	1	-7	27*	45	9	8
O=C(c1ccco1)N1CCN(c2ccc(Cl)cc2)CC1	7	12	1	-11	6	x	x	x	x
CC(C)(C)c1ccc(-c2nc(-c3ccncc3)no2)cc1	106*	-4	-3	-4	3	15	19	13*	26
OC[C@H]1O[C@@H](c2nc3ccc(-c4nc(-c5cccs5)no4)cc3[nH]2)C[C@@H]1O	9	5	4	-12	8	x	x	x	x
COc1ccc(-c2cc(C(=O)Nc3ccccc3N3CCOCC3)c3ccccc3n2)cc1OC	59*	-4	6	22	-10	24*	45	6	3
COc1ccccc1-c1ccc(OCCCN2CCC(C(O)(c3ccccc3)c3ccccc3)CC2)cc1	56*	x	32	x	x	42*	59*	15*	37
COC(=O)C1=C(C)N(Cc2ccc(Cl)cc2)C(=S)NC1c1cccc(OC)c1 (stereo unspecified)	51*	x	0	x	x	20	22	-1	-1
COc1ccc(N(Cc2cc3ccccc3[nH]c2=O)S(=O)(=O)c2ccc(C)cc2)cc1	55*	-2	1	1	2	21	36	8	9
O=C(Nc1cccc(Cl)c1N1CCOCC1)c1ccco1	-1	-6	0	3	3	x	x	x	x
SMILES	TAAR1 antag	M1 ag	TAAR1 agonist	M1 antag	CHRM1 PAM	TAAR1 nonsel count	TAAR1 antag conf	Ga16 ag counter	TAAR1 ag count
Nc1[nH]c(C(=O)c2ccccc2)c(-c2ccccc2Cl)c1C(=O)NCCc1c[nH]c2ccccc12	-7	x	9	x	x	x	x	x	x
O=[N+]([O-])c1ccc(/C=N/Nc2ccc3ccccc3c2)o1	76*	-3	21	13	-6	52*	65*	19*	7
CCOC(=O)c1c(CSC(=N)N)n(-c2ccc(Br)cc2)c2cc(Br)c(OC(C)=O)cc12	-10	-5	26	-13	7	x	x	x	x
COc1ccc(C(=O)CC2(O)C(=O)N(CN3CCOCC3)c3ccc(Br)cc32)cc1 (stereo unspecified)	-3	x	4	x	x	x	x	x	x
O=C(O)Cn1c(=O)c2c3c(sc2n(Cc2ccccc2F)c1=O)CCCC3	56*	-1	3	4	9	5	38	3	7
C=CC[C@@H](CC(=O)N(CCO)Cc1ccccc1)C(=O)N[C@H](COC(=O)[C@@H](CC=C)Cc1ccc(F)cc1)c1ccccc1	61*	-2	14	7	-1	17	25	14*	12
Cc1ccc(C(=O)NNC(=O)COC(=O)COc2ccccc2C#N)cc1	-13	0	15	-18	16	x	x	x	x
COC(=O)c1cc2c(c3c4cc(C)ccc4n(S(=O)(=O)c4cccc(C)c4)c13)C(=O)N(Cc1ccccc1OC)C2	-34	x	0	x	x	x	x	x	x
COc1ccc(-c2csc(NC(=O)CN3C(=O)C4CCCCC4C3=O)n2)cc1OC (stereo unspecified)	52*	1	17	16	-7	24*	36	13*	16
Cc1nc2ccc(C(=O)N3c4ccccc4N=C(c4ccc5c(c4)OCO5)C3C(=O)NCc3ccccc3)cc2[nH]1 (stereo unspecified)	-10	x	1	x	x	x	x	x	x
CCN(CC)S(=O)(=O)c1cc(NC(=O)c2ccccc2OCc2c(C)noc2C)ccc1C	64*	-6	3	-2	-4	24*	44	3	-2
